Screening results: PubChem BioAssay, several laboratories
TbMetRS inhib: Trypanosoma brucei MetRS inhibition. purified T. brucei MetRS, ATP depletion, Kinase-Glo luminescence. inhibition, % at 11.9 µM. 0.4% of 360,000 active. AID 624268;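 active = inhibition above a per-plate cutoff of the control wells' mean inhibition plus 3 SD, cut at about 5.5% in these data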
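Material: T. brucei methionyl-tRNA synthetase, purified; reagent: substrates ATP, L-methionine and bulk Escherichia coli tRNA; dosing: 11.9 µM single point; timing: 15 min plus 2 h at 25 °C; detection: luminescence of leftover ATP; evaluation: % inhibition; control set: DMSO-only wells as low control; replicates: singlicate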
Bfl-1 A1 inh: inhibitors of the anti-apoptotic protein A1, read as caspase activation | MEF A1-2A-BIM cells, Caspase-Glo 3/7 luminescence, 3 h; percent of clofoctol response, vehicle zero | caspase activation, % (concentration not given with the values) | 0.066% of 330,000 active | AID 2462;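 active = over half of replicate activation scores above 10%, or exactly half above 10 with the replicate mean above 10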
MC4R barr agon: activates human MC4R beta-arrestin recruitment; P32245; U2OS MC4R beta-arrestin complementation, luminescence; percent of melanotan II response, DMSO zero; activation, % at 8.9 µM; 0.98% of 360,000 active; AID 540308;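 active = activation above a per-plate cutoff, the mean activation of sample wells on that plate plus 3 SD, cut at about 8% in these data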
Target sequence (P32245 whole entry, looked up): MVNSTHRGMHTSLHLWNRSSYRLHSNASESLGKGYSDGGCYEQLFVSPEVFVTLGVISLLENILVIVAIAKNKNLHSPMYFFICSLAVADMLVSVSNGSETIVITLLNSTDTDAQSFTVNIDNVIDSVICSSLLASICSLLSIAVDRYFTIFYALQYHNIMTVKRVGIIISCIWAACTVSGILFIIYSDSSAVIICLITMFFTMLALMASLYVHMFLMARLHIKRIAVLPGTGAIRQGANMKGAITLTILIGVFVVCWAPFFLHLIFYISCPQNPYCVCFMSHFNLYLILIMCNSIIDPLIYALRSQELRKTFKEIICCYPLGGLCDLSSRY
NALP1 inh: NALP1 inhibition; inhibition, % at 10 µM; S. cerevisiae NALP1/ASC/caspase-1 growth, X-gal OD620, 72 h; 0.61% of 280,000 active; AID 2071; in the data active = inhibition mostly above about 24%, no sharp cut-off; inactive = mostly below about 32%
MC4R antagonist: antagonists of human melanocortin 4 receptor (MC4R) | MC4R-expressing cells, MTII-stimulated cAMP, LANCE TR-FRET | P32245 | inhibition, % at 6.5 µM | 0.48% of 360,000 active;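 active = inhibition above its plate's cutoff, the mean of tested wells on that plate plus 3 SD, cut at about 29% in these data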
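Test system: U2OS cells stably expressing human melanocortin 4 receptor (MC4R); also added: Melanotan II challenge; compound: 6.5 µM single dose; timing: 30-min compound preincubation, 1-h Melanotan II challenge, 1-h detection, room temperature; signal: Eu-cAMP/anti-cAMP TR-FRET, emission 671 nm; repeats: one well per compound, no replicates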
NALP3 yeast inh: blocks the NALP3 inflammasome reconstituted in yeast. Yeast reconstituted NLRP3/ASC/caspase-1, beta-gal luminescence, 24 h. inhibition, % at 10 µM. 0.39% of 330,000 active;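 active = inhibition of 50% or more; inactive = inhibition below 50%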
NALP3 yeast conf: NALP3 inhibition confirmation in yeast. shares compounds with NALP3 yeast inh. AID 435006. yeast expressing human NALP3, luminescence. 81% of 1,300 active. inhibition, % at 10 µM; in the data active = inhibition above about 48%
Casp1 ASC ctr: counter-screen for NALP3 inhibitors: yeast caspase-1-ASC; inhibition, % at 10 µM; yeast expressing Caspase-1-ASC, luminescence counter screen; shares compounds with NALP3 yeast inh; 66% of 1,000 active
NALP3 yeast rt: retest-confirmed inhibitor of NALP3 in yeast. shares compounds with NALP3 yeast inh. yeast expressing human NALP3, luminescence read-out. inhibition, % at 10 µM. 53% of 1,000 active. AID 488794
U2OS cAMP counter: counter-screen for MC4R antagonists: nonselective cAMP signaling inhibitors; shares compounds with MC4R antagonist; parental U2OS, forskolin cAMP, LANCE TR-FRET; inhibition, % at 6.5 µM; 26% of 1,600 active;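 active = mean inhibition over triplicates above the low-control well mean plus 3 SD, set per campaign, cut at about 13% in these data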;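 note: signal is single emission at 671 nm which falls as cellular cAMP rises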
MC4R cAMP antag: human MC4R cAMP antagonism confirmation. 27% of 1,600 active. MC4R-expressing cells, MTII-stimulated cAMP, TR-FRET. inhibition, % at 6.5 µM. shares compounds with MC4R antagonist; in the data active = inhibition above about 29%
MC4R barr ag: human MC4R beta-arrestin agonism confirmation; AID 602192; U2OS MC4R beta-arrestin recruitment, luminescence; scaled DMSO 0%, Melanotan II 100%; activation, % at 8.9 µM; shares compounds with MC4R barr agon; 31% of 2,400 active;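 active = mean activation across replicates above the hit cutoff set in the earlier primary screen, cut at about 8% in these data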
MOR-DOR barr ag: counter-screen for MC4R agonists: agonists of mu-delta opioid heterodimer; shares compounds with MC4R barr agon; U2OS PathHunter beta-arrestin, beta-gal luminescence; percent of deltorphin B response, DMSO zero; activation, % at 9.2 µM; 5.8% of 2,400 active;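 active = mean activation across replicates exceeds the hit threshold derived in the earlier primary screen, cut at about 18% in these data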
Each line names hits and unclear results; the compound was inactive in the other large screens (follow-up assays come after a bar, where shown); ! = repeats disagree. This is a sample that favours compounds with a hit; in the whole collection about 2.5% have one here. Cut-off read from the data, not from the text of the source, unless noted: active = inhibition above about 50%; inactive = the rest.

CC(C)c1ccc(NC(=O)C2=NNC(=O)CC2)cc1	none
O=c1[nH]c(=S)[nH]c2c1C(c1ccc(F)cc1)OC(CCOCc1ccccc1)C2 (centres undefined)	none (no result: Bfl-1 A1 inh, MC4R barr agon, NALP1 inh, MC4R antagonist, NALP3 yeast inh)
O=C(Nc1ccc2c(c1)OCCO2)c1ccc(Br)o1	none
COc1cc(/C=C2/CCCC(C(=O)C(F)(F)F)=C2O)ccc1O	none (no result: NALP1 inh)
Cc1ccc(OCCn2cnc(Cl)c2Cl)cc1	NALP3 yeast inh 50 | NALP3 yeast conf 59
COc1ccc(NC(=O)/C(C#N)=C\c2ccc(N3CCOCC3)o2)cc1	none
O=C(NCc1nnc(SCC(=O)N2CCOCC2)o1)c1ccccc1	none (no result: Bfl-1 A1 inh, NALP1 inh, NALP3 yeast inh)
O=C(Nc1scc(-c2ccccc2)c1C(=O)O)c1ccccc1Cl	none
CCOc1ccc2nc(SCC(=O)N3CCCc4ccccc43)sc2c1	none
CCCCCCCCCCCCCCCC[n+]1ccc(/C=N/O)cc1	MC4R barr agon 20, NALP1 inh 50, NALP3 yeast inh 56 | NALP3 yeast conf inactive | MC4R barr ag 64 | MOR-DOR barr ag inactive
CCOc1ccc(C(=O)Nc2cccc(NC(=O)c3cccs3)c2)cc1[N+](=O)[O-]	none (no result: Bfl-1 A1 inh, NALP3 yeast inh)
CCCc1c(C(=O)N/N=C(\C)c2ccc(CC(C)C)cc2)nnn1-c1nonc1N	none (no result: Bfl-1 A1 inh, NALP1 inh, NALP3 yeast inh)
Cc1cc2ccccn2c1C(=O)c1ccccc1F	NALP3 yeast inh 50.9 | NALP3 yeast conf 61.0 | Casp1 ASC ctr inactive | NALP3 yeast rt inactive
CCCCCCCCCCCCCCCC[n+]1cccc(C(=O)N(CC)CC)c1	MC4R barr agon 13, NALP1 inh 71, MC4R antagonist 29!, NALP3 yeast inh 63 | NALP3 yeast conf 73 | Casp1 ASC ctr 72 | NALP3 yeast rt 68 | U2OS cAMP counter inactive | MC4R cAMP antag 50 | MC4R barr ag 23 | MOR-DOR barr ag inactive
O=C(O)c1sccc1Oc1ccc(NS(=O)(=O)c2cccc(F)c2)cc1	none
O=C(Nc1ccccc1)c1cc2ccccc2c(=O)s1	MC4R barr agon 13, NALP3 yeast inh 59 | NALP3 yeast conf inactive | MC4R barr ag inactive | MOR-DOR barr ag inactive
COc1ccc(N=C2S/C(=C\c3ccc(Cl)c([N+](=O)[O-])c3)C(=O)N2CCN(C)C)cc1	none
CC(C)CSc1nc(N2CCOCC2)c2c(c1C#N)CC(C)(C)SC2	none
CCCCCCCCCn1c2c(c(=N)c3c1CCC3)CCCC2	MC4R barr agon 13, NALP3 yeast inh 68 (no result: Bfl-1 A1 inh) | NALP3 yeast conf 85 | Casp1 ASC ctr 54 | NALP3 yeast rt 70 | MC4R barr ag inactive | MOR-DOR barr ag inactive
CCCCCCCCCCCCCCCC[n+]1cccc2ccccc21	MC4R barr agon 18, NALP1 inh 98, NALP3 yeast inh 73 | NALP3 yeast conf inactive | MC4R barr ag 34 | MOR-DOR barr ag 23
Cc1ccc(C(=O)c2no[n+]([O-])c2C(=O)c2ccc(C)cc2)cc1	MC4R barr agon 19, NALP3 yeast inh 59 | NALP3 yeast conf 63 | Casp1 ASC ctr 72 | NALP3 yeast rt 52 | MC4R barr ag inactive | MOR-DOR barr ag 39
CCCCCC(=O)N1CCN(CCN=CC2=C(O)CC(c3ccc(OC)c(OC)c3)CC2=O)CC1 (centres undefined)	NALP3 yeast inh 58 | NALP3 yeast conf 66 | Casp1 ASC ctr inactive | NALP3 yeast rt inactive
CCc1ccc(NC(=O)c2nc(S(=O)(=O)Cc3ccccc3)ncc2Cl)cc1	Bfl-1 A1 inh 11, MC4R antagonist 36, NALP3 yeast inh 60 | NALP3 yeast conf 73 | Casp1 ASC ctr 54 | NALP3 yeast rt 66 | U2OS cAMP counter inactive | MC4R cAMP antag inactive
COc1ccc(C(NC(=O)c2c(F)c(F)c(F)c(F)c2F)c2ccccc2)cc1 (centres undefined)	MC4R antagonist 72, NALP3 yeast inh 63 | NALP3 yeast conf inactive | U2OS cAMP counter 57 | MC4R cAMP antag 88
N#Cc1ccsc1NC(=O)c1ccc(Cl)c([N+](=O)[O-])c1	MC4R antagonist 36, NALP3 yeast inh 78 | NALP3 yeast conf 81 | U2OS cAMP counter inactive | MC4R cAMP antag inactive
CCCCC1=C(C(=O)OCC)C(C(=O)OCC)Oc2ccccc21 (centres undefined)	none (no result: Bfl-1 A1 inh, NALP1 inh, NALP3 yeast inh)
CCc1cc2cc(C)ccc2nc1SCC(=O)NC1CCCC1	MC4R barr agon 11, NALP3 yeast inh 54 | NALP3 yeast conf 62 | Casp1 ASC ctr inactive | NALP3 yeast rt inactive | MC4R barr ag inactive | MOR-DOR barr ag inactive
O=C(Nc1ccc(Nc2ccccc2)cc1)c1ccccc1F	NALP3 yeast inh 52.0 | NALP3 yeast conf 67.6 | Casp1 ASC ctr 58.0 | NALP3 yeast rt 64.2
COc1ccc2c(c1)c(CC(=O)Nc1cc(C)ccc1C)c(C)n2C(=O)c1ccc(Cl)cc1	none
O=C1CC(c2ccco2)CC(O)=C1C=NCCO (centres undefined)	none
CC(C)NS(=O)(=O)c1ccc(NC(=O)C(C)OC(=O)CCC(=O)c2cccs2)cc1 (centres undefined)	none (no result: NALP1 inh)
COc1cccc(Nc2ncnc3onc(-c4ccccc4OC)c23)c1	none
CCCS(=O)(=O)NC(=O)C1(C)CCCN(C(=O)c2ccc(OC)cc2OC)C1 (centres undefined)	none (no result: Bfl-1 A1 inh, NALP1 inh, NALP3 yeast inh)
Cc1ccc(Sc2ccc(NC(=O)CCl)cc2)cc1C	MC4R barr agon 19, NALP1 inh 57, NALP3 yeast inh 66 | NALP3 yeast conf 76 | Casp1 ASC ctr 62 | NALP3 yeast rt 66 | MC4R barr ag 17 | MOR-DOR barr ag inactive
Nc1nc(-c2ccc(Oc3ccccc3)cc2)cs1	NALP1 inh 98.5, NALP3 yeast inh 96.8 | NALP3 yeast conf 57.0 | Casp1 ASC ctr 98.8 | NALP3 yeast rt 99.4
